Screens from PubChem BioAssay.
bCat KO growth = beta-catenin-lacking colon tumor cell growth suppression; viability, % at 10 µM; 140,000 tested, 1.5% active; HCT116 beta-catenin knockout viability, CellTiter-Glo, 60 h; stronger effect = lower value;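 active = viability at or under a set limit, the compound median less 4 SD, cut at about 6% in these data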;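 note: 0% = Hyamine 1622 control at 20 µM and 100% = untreated cell control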
HCT116 PTEN-null = growth suppressors of cells with PTEN tumor suppressor deletion | HCT116 PTEN-null viability, CellTiter-Glo, 60 h; stronger effect = lower value | viability, % at 10 µM | 140,000 tested, 1.2% active;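 active = viability at or below a set limit, 4 SD under the median of all tested compounds, cut at about 3.7% in these data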;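 note: PTEN knockout HCT116 line with beta catenin targeted HCT116 as companion control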
Fibroblast inh = blocks proliferation of human lung fibroblasts. LL 47 human lung fibroblast viability, ATP luminescence; stronger effect = lower value. viability, % at 10 µM. 85,000 tested, 1.1% active;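 active = viability at or below 50% in the single dose screen; inactive = viability above 50%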;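 note: compound exposure lasted 72 h before the ATP readout; 100% = median luminescence of untreated cell-only wells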
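Signal: luminescent ATP detection, CellTiter-Glo; assay system: LL 47 human lung fibroblasts; input: 1,150 cells/well; incubation: overnight cell rest, 72 h compound treatment at 37 °C; measure: % viability versus median cells-only luminescence; medium: IMEM growth medium with 15% fetal bovine serum; dosing: compound addition at 0.1% DMSO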
H69AR inhibit = growth inhibitors of human H69AR lung tumor cells; viability, % at 10 µM; H69AR lung tumor viability, ATP luminescence, 72 h; stronger effect = lower value; 85,000 tested, 6% active; AID 598;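 active = viability at or below 40%; inactive = viability above 40%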;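 note: multidrug resistant small cell line overexpressing MRP-1 efflux transporter; 100% = mean luminescence of untreated control wells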
HUVEC inhibit = human endothelial cell proliferation inhibition; viability, % at 10 µM (by protocol); 86,000 tested, 1.1% active; AID 648; HUVEC proliferation, CellTiter-Glo luminescence, 72 h; stronger effect = lower value;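 active = viability at or below 30%; inactive = viability above 30%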;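 note: 100% = median luminescence of DMSO-only cell control wells on each plate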
An asterisk follows results filed as active; . = no result shown. Only a selection was taken, and hits are over-represented in it overall.

SMILES	bCat KO growth	HCT116 PTEN-null	Fibroblast inh	H69AR inhibit	HUVEC inhibit
O=C(COc1ccccc1C(=O)c1cnn(-c2ccccc2)c1)Nc1ccccc1	80	81	.	.	.
CC(=O)Oc1ccc2ccccc2c1C(NC(=O)Cc1ccccc1)c1ccc(Cl)cc1 (stereo unspecified)	0.8*	0.9*	.	.	.
Fc1ccc(Br)cc1C1C=C(c2ccc(Br)cc2)Nc2ncnn21 (stereo unspecified)	38	31	60	18*	63
c1ccc(-c2noc(-c3ccc4c(c3)OCO4)n2)nc1	11	12	104	23*	29*
Cc1ccc(-c2nnc3n2N=C(c2ccc(Br)cc2)CS3)cc1	90	91	70	6.1*	60
CCOC(=O)c1[nH]c(C)c(C(=O)NCc2ccc(Cl)cc2)c1C	90	88	105	88	79
Cc1cc(C)c(C(CC(=O)c2cccs2)C(C#N)C#N)c(C)c1 (stereo unspecified)	58	70	.	.	.
Cc1cc(N2CCC(C)CC2)nc(-n2nc(C)cc2C)n1	37	49	93	1.7*	121
Nc1ccc2nc(-c3cccs3)[nH]c2c1	90	97	87	22*	71
CC(=O)Nc1nc2cc3c(cc2s1)OCO3	99	79	95	93	98
O=C(Oc1ccccc1C(=O)Nc1ccccc1)c1ccccc1Br	101	79	.	.	.
COc1ccc(NC(=O)c2ccccc2NC(=O)COc2ccccc2)cc1	95	93	90	85	30
Clc1ccc(-n2ncc3c(N4CCCCCC4)ncnc32)cc1	91	98	103	79	87
Cc1ccccc1Cc1c(C)nc2c(C(=O)NCc3ccco3)cnn2c1C	85	81	106	40*	92
O=C(CCCn1c(=O)c2sccc2n(Cc2ccc(F)cc2)c1=O)NCc1ccco1	61	58	96	22*	69
CCN(CC)c1ccc(/C=N/Nc2nc3ccccc3[nH]2)c(O)c1	3.5*	7	.	.	.
CCOc1ccccc1-c1nc(-c2ccc(NC(=O)Cc3ccc(OC)cc3)cc2)no1	105	102	65	11*	20*
O=c1[nH]c(N/N=C/c2ccccc2Br)nnc1-c1ccccc1	84	96	.	.	.
c1ccc(-n2ncc3c(NCc4ccco4)ncnc32)cc1	55	58	92	28*	73
Nc1c(N(C(=O)Nc2ccc(Cl)c(Cl)c2)C2CCCC2)c(=O)[nH]c(=O)n1Cc1ccccc1	1.4*	1.4*	.	.	.
CC(C)Cn1c(C(C)C)nc([N+](=O)[O-])c1Sc1ccc(Cl)cn1	77	63	55	19*	78
COc1ccccc1NC(=O)CNc1ccc(F)c(Cl)c1	55	42	.	.	.
COc1ccc(/C=c2\s/c(=C/C(=O)c3ccc(C)cc3)[nH]c2=O)cc1OC	57	34	.	.	.
NC(N)=N/N=C/c1ccc(OCc2ccccc2)cc1	1.7*	1.8*	.	.	.
CC(C)CN1CN(Cc2ccccc2)CNC1=S	97	100	.	.	.
SMILES	bCat KO growth	HCT116 PTEN-null	Fibroblast inh	H69AR inhibit	HUVEC inhibit
CCOC(=O)Nc1ccc2c(c1)N(C(=O)N1CCN(C)CC1)c1ccccc1S2	85	86	83	103	69
CN(c1ccc([N+](=O)[O-])cc1/C=N/NC(=O)COc1ccccc1)C1CCCCC1	77	88	.	.	.
O=S(=O)(c1ccc(Cl)c(Cl)c1)c1snnc1-c1ccccc1	1.2*	1.3*	4.8*	-0.2*	3.6*
Cc1ccc(C(=O)O)cc1N=Cc1cc(Br)cc(Br)c1O	92	94	.	.	.
Cc1cc(C)c(S(=O)(=O)N(CC(=O)O)CC(=O)O)c(C)c1	113	104	95	99	100
O=C(Nc1cccc(Cl)c1)Nc1nnc(CC2=CCCCC2)s1	8	3.4*	.	.	.
O=C(c1cnn2c1NC(c1ccco1)CC2C(F)(F)F)N1CCN(c2cccc(Cl)c2)CC1 (stereo unspecified)	62	39	88	14*	58
CC(=O)Nc1ccccc1OCC(=O)N(Cc1ccccc1)C(C)C	71	77	.	.	.
CC(C)NCC(O)COc1ccc2c(c1)CCC2 (stereo unspecified)	94	88	.	.	.
COc1ccc(-c2csc(NC(=O)c3ccc(S(=O)(=O)N4CCc5ccccc5C4)cc3)n2)cc1	63	57	.	.	.
C=CCNC(=S)N(CC=C)C1CCS(=O)(=O)C1 (stereo unspecified)	100	104	.	.	.
O=C(Cn1c(-c2cncs2)nc2ccccc21)NCCc1ccccc1	100	86	99	18*	101
O=C(COn1nnc2ccc(C(F)(F)F)cc21)Nc1c(Cl)cccc1Cl	76	84	.	.	.
CCOC(=O)CSc1nc2cc(C)ccc2cc1C#N	62	47	83	34*	78
Cc1cccc(NCc2ccccc2O)n1	101	94	102	103	86
COc1ccc(NC(=O)C(Sc2nnc3ccccn23)c2ccccc2)cc1Cl (stereo unspecified)	96	90	.	.	.
O=C1C=CCC(/C=C/c2ccccc2)O1 (stereo unspecified)	4.3*	4	.	.	.
COc1ccccc1NC(=O)N(Cc1cccs1)Cc1cc2cc3c(cc2[nH]c1=O)OCO3	30	28	.	.	.
COC(=O)NC(=S)Nc1ccc(Oc2ccc(Cl)cc2Cl)c(Cl)c1	23	26	103	24*	57
N#Cc1c(SCC(=O)Nc2nccs2)nc2c(c1-c1ccco1)CCCC2	90	99	98	23*	98
C[n+]1ccc(C(=O)N/N=C/c2ccco2)cc1	82	99	.	.	.
O=C(CSc1nnc(COc2cccc3cccnc23)o1)N1CCc2ccccc21	22	35	94	51	97
c1coc(-c2nc(-c3ccco3)c(-c3ccco3)nc2-c2ccco2)c1	94	87	84	27*	69
COc1cc(-c2nnc(CSc3nnc(Nc4ccc(Oc5ccccc5)cc4)s3)o2)cc(OC)c1OC	70	67	.	.	.
Cc1ccc(Cn2ccc(=O)c(OCc3c(Cl)cccc3Cl)c2C)cc1	19	40	86	25*	72
SMILES	bCat KO growth	HCT116 PTEN-null	Fibroblast inh	H69AR inhibit	HUVEC inhibit
CCCCNC(=O)NC1CCCC1	98	93	.	.	.
COc1ccc(C(=O)NCS(=O)(=O)c2ccc(C)cc2)cc1	100	104	98	94	93
Cc1ccc(NCC(=O)N/N=C\c2ccc([N+](=O)[O-])o2)cc1	5.8*	9	.	.	.
Cc1cc(C(=O)c2ccc(C(C)(C)C)cc2)c(NC(=O)CCl)s1	1.1*	1.3*	.	.	.
C/C(CC(=O)Nc1ccc2c(c1)OCO2)=N\NC(=O)C(c1ccccc1)c1ccccc1	99	91	.	.	.
CCN(CC)C(=O)Cn1c(=O)c2ccccc2n2c(=S)sc(-c3cccc(C)c3)c12	44	43	.	.	.
CCn1c2ccccc2c2nnc(SCc3ccccc3)nc21	76	68	89	61	90
